Active and inactive are the calls of the source. No cut-off for these calls is given here.
Legend:
[1] = molecular target: Receptor tyrosine-protein kinase erbB-2 (Homo sapiens) (UniProt P04626); assay: Inhibition of HER2 kinase domain phosphorylation in human BT474 cells at 0.4 uM by Western blot analysis; assay type: cell-based; conditions: BT-474, TDE = time-dependent effect
How it was run: (§1)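 BT-474 cells (RPMI-1640) and SKBR-3 cells (McCoy's), each with 10% FBS and insulin, plated in triplicate flasks and treated after 24 h with 0.4 μM compound or left untreated at 37 °C, 5% CO2. Lysates made with protease and phosphatase inhibitors; 40 μg protein run on 10% SDS-PAGE. Blots probed with p-HER2 antibody (1:3000, 15 h, 4 °C), detected by ECL; total HER2 blotted with an anti-ECD antibody.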

[2] = molecular target: Receptor tyrosine-protein kinase erbB-2 (Homo sapiens) (UniProt P04626); assay: Binding affinity to HER2 extracellular domain in human SKBR3 cells assessed as inhibition of EGFR binding; assay type: cell-based; conditions: SK-BR-3
[3] = molecular target: Receptor tyrosine-protein kinase erbB-2 (Homo sapiens) (UniProt P04626); assay: Inhibition of HER2 kinase domain phosphorylation in human BT474 cells at 0.4 uM after 18 hrs by Western blot analysis; assay type: cell-based; conditions: BT-474; how it was run: as §1
[4] = molecular target: Receptor tyrosine-protein kinase erbB-2 (Homo sapiens) (UniProt P04626); assay: Inhibition of HER2 kinase domain phosphorylation in human SKBR3 cells at 0.4 uM after 18 hrs by Western blot analysis; assay type: cell-based; conditions: SK-BR-3; how it was run: as §1
[5] = molecular target: Receptor tyrosine-protein kinase erbB-2 (Homo sapiens) (UniProt P04626); assay: Inhibition of HER2 kinase domain phosphorylation in human SKBR3 cells at 0.4 uM by Western blot analysis; assay type: cell-based; conditions: SK-BR-3, TDE = time-dependent effect; how it was run: as §1
[6] = molecular target: Receptor tyrosine-protein kinase erbB-2 (Homo sapiens) (UniProt P04626); assay: Binding affinity to HER2 extracellular domain in human SKBR3 cells assessed as inhibition of HER3 binding at 0.5 uM after 24 hrs by confocal microscopy-based proximity ligation assay; assay type: cell-based; conditions: SK-BR-3
How it was run: (§2)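 SKBR-3 cells seeded at 5 × 10^4 per chamber well and grown 24 h at 37 °C, then treated 24 h. Cells fixed in ice-cold methanol at −20 °C and blocked in 5% BSA 1 h. Primary antibodies anti-HER2 (rabbit) and anti-HER3 (mouse), each 1:400, applied overnight at 4 °C. Duolink PLA probes, ligation and amplification at 37 °C, then confocal imaging of red heterodimer spots.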

[7] = molecular target: Receptor tyrosine-protein kinase erbB-2 (Homo sapiens) (UniProt P04626); assay: Binding affinity to HER2 extracellular domain in human SKBR3 cells assessed as inhibition of HER3 binding at 0.8 uM after 24 hrs by confocal microscopy-based proximity ligation assay; assay type: cell-based; conditions: SK-BR-3; how it was run: as §2
[8] = Cellular uptake in human SKBR3 cells plasma membrane overexpressing HER2 at 0.4 uM after 24 hrs by membrane tracking-based confocal microscopic analysis; assay type: ADME, cell-based; conditions: sk-br-3, 24 h
How it was run: (§3)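 SKBR-3 cells in chamber wells given 0.4 μM BODIPY conjugate at 37 °C for 24 or 48 h, PBS-washed and fixed in ice-cold methanol at −20 °C for 5 min. Membrane tracker (5 min) or Lyso tracker (30 min) in serum-free medium added at 37 °C. Mounted slides imaged by confocal microscopy at 40X under oil with argon and HeNe lasers to assess co-localization.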

SK-BR-3 [9] = assay: Cellular uptake in human SKBR3 cells overexpressing HER2 at 1 to 10 uM by fluorescence plate reader analysis; assay type: ADME, cell-based; conditions: sk-br-3, 10 µM, TDE = time-dependent effect
How it was run: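 Fluorescent BODIPY conjugate diluted in McCoy's medium to 1 and 10 μM and added to SKBR-3 cells (10,000/well, grown 24 h) at 37 °C. At 0, 12, 24, 36, 48 and 72 h, medium removed and cells washed twice with PBS. Cell-associated fluorescence read on a plate reader at 490/530 nm excitation/emission.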

SK-BR-3 [10] = assay: Cellular uptake in human SKBR3 cells overexpressing HER2 at 0.4 uM after 48 hrs by lyso tracking-based confocal microscopic analysis; assay type: ADME, cell-based; conditions: sk-br-3, 48 h; how it was run: as §3

Chain of Receptor tyrosine-protein kinase erbB-2 (Homo sapiens) (P04626 whole entry, the tested form may be a part): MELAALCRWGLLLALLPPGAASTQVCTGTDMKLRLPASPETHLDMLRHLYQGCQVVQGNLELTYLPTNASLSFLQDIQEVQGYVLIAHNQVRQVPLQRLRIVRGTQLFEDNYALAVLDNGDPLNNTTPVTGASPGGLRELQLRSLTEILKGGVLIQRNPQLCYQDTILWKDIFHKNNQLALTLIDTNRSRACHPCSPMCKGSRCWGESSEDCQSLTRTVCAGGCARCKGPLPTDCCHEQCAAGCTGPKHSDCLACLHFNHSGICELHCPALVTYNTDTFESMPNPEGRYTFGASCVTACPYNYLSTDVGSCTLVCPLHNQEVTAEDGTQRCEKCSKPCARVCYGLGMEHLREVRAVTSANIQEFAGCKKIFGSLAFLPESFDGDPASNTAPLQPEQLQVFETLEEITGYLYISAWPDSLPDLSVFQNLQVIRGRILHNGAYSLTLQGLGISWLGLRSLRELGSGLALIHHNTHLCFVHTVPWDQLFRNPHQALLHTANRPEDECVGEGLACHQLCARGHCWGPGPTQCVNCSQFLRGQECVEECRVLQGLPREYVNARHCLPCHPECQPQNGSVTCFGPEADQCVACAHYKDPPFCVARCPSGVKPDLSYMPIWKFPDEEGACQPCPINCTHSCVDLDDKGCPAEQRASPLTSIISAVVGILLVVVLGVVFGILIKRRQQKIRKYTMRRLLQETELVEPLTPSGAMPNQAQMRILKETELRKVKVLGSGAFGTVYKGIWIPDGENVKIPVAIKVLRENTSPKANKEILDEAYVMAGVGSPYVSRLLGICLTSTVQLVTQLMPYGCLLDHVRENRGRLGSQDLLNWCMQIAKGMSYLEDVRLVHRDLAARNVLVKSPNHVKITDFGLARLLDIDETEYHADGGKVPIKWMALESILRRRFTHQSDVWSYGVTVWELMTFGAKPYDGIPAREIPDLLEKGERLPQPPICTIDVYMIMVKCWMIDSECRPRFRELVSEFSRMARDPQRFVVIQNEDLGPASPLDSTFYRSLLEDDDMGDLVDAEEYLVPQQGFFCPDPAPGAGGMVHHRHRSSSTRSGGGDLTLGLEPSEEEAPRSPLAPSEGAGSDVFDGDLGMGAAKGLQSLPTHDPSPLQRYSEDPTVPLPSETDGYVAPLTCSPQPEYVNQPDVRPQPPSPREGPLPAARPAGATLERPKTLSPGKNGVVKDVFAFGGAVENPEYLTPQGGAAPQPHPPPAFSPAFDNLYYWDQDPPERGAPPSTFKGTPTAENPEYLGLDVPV

inhibition [1]	inhibition [2]	inhibition [3]	inhibition [4]	inhibition [5]	inhibition [6]	inhibition [7]	Drug uptake [8]	Drug uptake (SK-BR-3 [9])	Drug uptake (SK-BR-3 [10])	Compound
tde	Active	Active	Active	tde	inactive	Active	–	–	–	N=C(N)NCCC[C@H](N)C(=O)NC(CC(=O)N[C@@H](Cc1ccccc1)C(=O)O)c1cccc2ccccc12 (stereo not given in full)
–	–	–	–	–	–	–	Active	tde	Active	Cc1cc(C)n2c1C=C1C=CC(CCCCC(=O)N[C@@H](CCCNC(=N)N)C(=O)NC(CC(=O)N[C@@H](Cc3ccccc3)C(=O)O)c3cccc4ccccc34)=[N+]1[B-]2(F)F (stereo not given in full)

Source: ChEMBL document CHEMBL2401612, “Design, synthesis and characterization of peptidomimetic conjugate of BODIPY targeting HER2 protein extracellular domain” (Eur J Med Chem, 2013)
